# Tests used:
# Type in all cases: cell-based
# Conditions in all cases: mdck-ii; call rule not given here
# [1] = target: T1, Multidrug resistance-associated protein 1 (Homo sapiens, UniProt P33527); test: Inhibition of human MRP1 expressed in MDCK2 cells assessed as increase in intracellular CMF fluorescence by CMFDA assay
# Outline: (§1)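 MDCKII cells stably transfected with human MRP1, MRP2 or MRP3 cDNA, parental MDCKII as control, grown in DMEM with 10% FCS. Cells preincubated 30 min at 37 °C in darkness ± inhibitor in HBSS with 1 mM pyruvate, then 50 nM CMFDA (final) added for 10 min. Intracellular CMF fluorescence read by confocal laser-scanning microscopy. 20 µM MK571 positive control. At least triplicate, different days.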
# [2] = target: T2, ATP-binding cassette sub-family C member 2 (Homo sapiens, UniProt Q92887); test: Inhibition of human MRP2 expressed in MDCK2 cells assessed as increase in intracellular CMF fluorescence by CMFDA assay; outline: as §1
# T2 sequence (Q92887 whole entry): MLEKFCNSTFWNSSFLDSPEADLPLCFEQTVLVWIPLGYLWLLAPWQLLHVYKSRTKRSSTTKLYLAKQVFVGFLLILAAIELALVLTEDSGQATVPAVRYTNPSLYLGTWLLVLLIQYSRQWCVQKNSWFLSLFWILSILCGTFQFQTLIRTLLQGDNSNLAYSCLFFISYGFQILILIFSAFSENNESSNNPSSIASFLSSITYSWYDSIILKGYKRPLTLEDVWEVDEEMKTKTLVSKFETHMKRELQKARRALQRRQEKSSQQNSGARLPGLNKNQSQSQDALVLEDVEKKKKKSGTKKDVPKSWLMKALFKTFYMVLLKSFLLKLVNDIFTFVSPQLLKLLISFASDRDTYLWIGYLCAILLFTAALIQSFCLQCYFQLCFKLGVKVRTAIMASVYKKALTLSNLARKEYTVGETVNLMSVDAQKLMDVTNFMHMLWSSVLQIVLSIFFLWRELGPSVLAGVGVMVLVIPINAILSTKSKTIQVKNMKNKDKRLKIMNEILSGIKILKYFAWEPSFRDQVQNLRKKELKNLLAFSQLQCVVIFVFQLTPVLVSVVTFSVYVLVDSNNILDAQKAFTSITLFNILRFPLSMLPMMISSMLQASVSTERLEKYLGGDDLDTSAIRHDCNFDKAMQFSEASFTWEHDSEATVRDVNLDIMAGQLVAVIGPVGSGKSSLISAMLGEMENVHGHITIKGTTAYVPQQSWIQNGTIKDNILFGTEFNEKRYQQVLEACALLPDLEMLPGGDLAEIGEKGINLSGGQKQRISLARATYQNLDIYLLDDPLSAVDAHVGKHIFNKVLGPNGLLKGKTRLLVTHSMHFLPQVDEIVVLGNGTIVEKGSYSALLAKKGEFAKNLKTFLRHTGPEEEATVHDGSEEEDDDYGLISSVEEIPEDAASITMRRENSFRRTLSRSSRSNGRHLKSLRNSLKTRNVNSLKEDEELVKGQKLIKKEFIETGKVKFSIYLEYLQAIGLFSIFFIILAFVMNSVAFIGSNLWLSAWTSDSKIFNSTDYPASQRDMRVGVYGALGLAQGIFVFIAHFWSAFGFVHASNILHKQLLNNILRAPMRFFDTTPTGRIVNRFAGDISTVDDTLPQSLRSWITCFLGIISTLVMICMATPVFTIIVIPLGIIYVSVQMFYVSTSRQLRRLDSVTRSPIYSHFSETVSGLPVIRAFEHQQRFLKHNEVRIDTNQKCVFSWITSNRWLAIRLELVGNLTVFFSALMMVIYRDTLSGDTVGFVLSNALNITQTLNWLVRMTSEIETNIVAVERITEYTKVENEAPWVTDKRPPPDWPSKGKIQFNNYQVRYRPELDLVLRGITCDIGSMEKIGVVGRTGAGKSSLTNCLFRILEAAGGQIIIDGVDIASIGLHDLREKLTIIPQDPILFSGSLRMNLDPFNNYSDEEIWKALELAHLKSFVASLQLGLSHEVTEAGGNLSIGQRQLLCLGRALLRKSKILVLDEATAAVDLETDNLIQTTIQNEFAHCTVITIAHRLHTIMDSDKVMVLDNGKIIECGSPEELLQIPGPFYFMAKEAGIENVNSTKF
# [3] = target: T3, ATP-binding cassette sub-family C member 3 (Homo sapiens, UniProt O15438); test: Inhibition of human MRP3 expressed in MDCK2 cells assessed as increase in intracellular CMF fluorescence by CMFDA assay; outline: as §1
# T3 sequence (O15438 whole entry): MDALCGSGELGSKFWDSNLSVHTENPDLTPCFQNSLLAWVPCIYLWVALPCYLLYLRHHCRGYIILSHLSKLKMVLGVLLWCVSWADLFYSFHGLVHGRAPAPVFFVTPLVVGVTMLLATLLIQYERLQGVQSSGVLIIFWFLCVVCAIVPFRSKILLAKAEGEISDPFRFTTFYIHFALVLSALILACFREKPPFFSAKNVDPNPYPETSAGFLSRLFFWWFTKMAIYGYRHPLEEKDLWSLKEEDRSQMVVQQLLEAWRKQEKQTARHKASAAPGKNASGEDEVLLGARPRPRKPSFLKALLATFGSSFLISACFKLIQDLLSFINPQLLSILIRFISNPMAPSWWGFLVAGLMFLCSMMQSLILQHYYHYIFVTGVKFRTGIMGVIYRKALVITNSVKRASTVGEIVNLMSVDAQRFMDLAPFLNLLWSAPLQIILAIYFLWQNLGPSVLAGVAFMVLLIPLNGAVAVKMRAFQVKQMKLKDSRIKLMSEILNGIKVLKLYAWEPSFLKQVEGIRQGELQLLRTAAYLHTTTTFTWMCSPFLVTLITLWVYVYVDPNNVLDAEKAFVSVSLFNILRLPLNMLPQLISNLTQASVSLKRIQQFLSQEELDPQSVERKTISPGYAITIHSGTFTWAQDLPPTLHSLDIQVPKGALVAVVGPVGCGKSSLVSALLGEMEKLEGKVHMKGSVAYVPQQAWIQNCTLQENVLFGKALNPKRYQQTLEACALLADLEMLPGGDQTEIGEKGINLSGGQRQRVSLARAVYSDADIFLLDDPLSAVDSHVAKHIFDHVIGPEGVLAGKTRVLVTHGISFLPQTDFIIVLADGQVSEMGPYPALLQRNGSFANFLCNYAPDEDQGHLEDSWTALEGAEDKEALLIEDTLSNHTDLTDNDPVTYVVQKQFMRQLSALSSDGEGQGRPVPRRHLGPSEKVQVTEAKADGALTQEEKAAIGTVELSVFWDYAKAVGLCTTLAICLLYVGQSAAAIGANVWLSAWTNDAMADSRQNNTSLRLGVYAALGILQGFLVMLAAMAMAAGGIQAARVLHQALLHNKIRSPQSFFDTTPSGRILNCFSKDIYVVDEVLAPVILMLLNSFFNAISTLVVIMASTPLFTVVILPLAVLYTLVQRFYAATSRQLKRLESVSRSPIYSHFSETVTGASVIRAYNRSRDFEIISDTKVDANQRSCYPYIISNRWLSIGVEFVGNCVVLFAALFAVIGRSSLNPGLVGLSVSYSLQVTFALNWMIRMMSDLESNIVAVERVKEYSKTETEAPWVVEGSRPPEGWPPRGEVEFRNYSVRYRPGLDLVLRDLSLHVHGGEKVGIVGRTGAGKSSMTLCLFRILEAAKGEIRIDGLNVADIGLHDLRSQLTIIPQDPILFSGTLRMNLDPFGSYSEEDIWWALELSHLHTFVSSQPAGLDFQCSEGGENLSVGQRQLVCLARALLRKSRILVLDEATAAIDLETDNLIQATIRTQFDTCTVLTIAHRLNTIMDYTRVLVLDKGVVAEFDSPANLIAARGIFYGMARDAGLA
# [4] = target: T2, ATP-binding cassette sub-family C member 2; test: Inhibition of human MRP2 expressed in MDCK2 cells assessed as increase in intracellular CMF fluorescence at 10 uM by CMFDA assay; outline: as §1
# [5] = target: T3, ATP-binding cassette sub-family C member 3; test: Inhibition of human MRP3 expressed in MDCK2 cells assessed as increase in intracellular CMF fluorescence at 10 uM by CMFDA assay; outline: as §1
# [6] = target: T1, Multidrug resistance-associated protein 1; test: Inhibition of human MRP1 expressed in MDCK2 cells assessed as increase in intracellular CMF fluorescence at 10 uM by CMFDA assay; outline: as §1
# [7] = target: T1, Multidrug resistance-associated protein 1; test: Inhibition of human MRP1 expressed in MDCK2 cells assessed as increase in intracellular CMF fluorescence at 16.7 uM by CMFDA assay; outline: as §1
# [8] = target: T2, ATP-binding cassette sub-family C member 2; test: Inhibition of human MRP2 expressed in MDCK2 cells assessed as increase in intracellular CMF fluorescence at 16.7 uM by CMFDA assay; outline: as §1
# [9] = target: T3, ATP-binding cassette sub-family C member 3; test: Inhibition of human MRP3 expressed in MDCK2 cells assessed as increase in intracellular CMF fluorescence at 16.7 uM by CMFDA assay; outline: as §1
# T1 sequence (P33527 whole entry): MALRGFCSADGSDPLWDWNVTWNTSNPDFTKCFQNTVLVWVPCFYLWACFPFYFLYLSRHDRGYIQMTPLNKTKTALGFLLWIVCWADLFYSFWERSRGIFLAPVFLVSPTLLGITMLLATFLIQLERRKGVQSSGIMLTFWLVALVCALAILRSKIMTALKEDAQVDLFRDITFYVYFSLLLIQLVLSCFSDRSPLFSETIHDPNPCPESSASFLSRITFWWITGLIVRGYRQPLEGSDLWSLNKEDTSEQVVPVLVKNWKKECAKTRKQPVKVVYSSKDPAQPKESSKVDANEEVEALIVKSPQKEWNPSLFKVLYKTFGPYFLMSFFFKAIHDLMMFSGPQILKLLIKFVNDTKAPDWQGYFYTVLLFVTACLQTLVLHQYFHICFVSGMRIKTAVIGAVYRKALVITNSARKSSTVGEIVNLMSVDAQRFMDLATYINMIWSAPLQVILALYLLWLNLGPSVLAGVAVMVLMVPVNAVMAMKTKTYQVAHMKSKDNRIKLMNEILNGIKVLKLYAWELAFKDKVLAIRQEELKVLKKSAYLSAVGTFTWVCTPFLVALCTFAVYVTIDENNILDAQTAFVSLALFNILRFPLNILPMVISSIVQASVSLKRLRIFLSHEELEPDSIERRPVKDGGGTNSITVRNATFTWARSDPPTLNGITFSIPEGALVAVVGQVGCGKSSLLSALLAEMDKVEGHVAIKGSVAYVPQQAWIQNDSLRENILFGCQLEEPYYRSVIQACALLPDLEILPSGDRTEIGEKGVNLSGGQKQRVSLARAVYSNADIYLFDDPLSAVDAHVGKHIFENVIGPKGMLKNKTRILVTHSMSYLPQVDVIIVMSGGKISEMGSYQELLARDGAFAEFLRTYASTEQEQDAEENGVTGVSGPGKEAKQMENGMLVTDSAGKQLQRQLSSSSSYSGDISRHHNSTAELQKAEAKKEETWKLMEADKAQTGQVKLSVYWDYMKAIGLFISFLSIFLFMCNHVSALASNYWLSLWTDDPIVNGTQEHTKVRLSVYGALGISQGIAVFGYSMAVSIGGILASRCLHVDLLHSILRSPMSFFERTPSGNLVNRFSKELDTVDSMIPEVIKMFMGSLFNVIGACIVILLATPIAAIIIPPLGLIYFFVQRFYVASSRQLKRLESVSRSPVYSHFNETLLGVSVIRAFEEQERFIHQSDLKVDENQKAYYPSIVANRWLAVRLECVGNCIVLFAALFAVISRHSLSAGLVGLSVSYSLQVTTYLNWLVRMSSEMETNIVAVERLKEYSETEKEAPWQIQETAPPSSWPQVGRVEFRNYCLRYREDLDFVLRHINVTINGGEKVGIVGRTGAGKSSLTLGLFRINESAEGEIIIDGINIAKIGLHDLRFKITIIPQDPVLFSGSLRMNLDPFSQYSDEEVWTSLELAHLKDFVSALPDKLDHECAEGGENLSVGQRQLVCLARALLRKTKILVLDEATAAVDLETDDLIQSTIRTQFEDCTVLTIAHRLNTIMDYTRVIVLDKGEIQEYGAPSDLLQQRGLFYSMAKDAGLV
Structure (SMILES),Activity [1],Activity [2],Activity [3],Activity [4],Activity [5],Activity [6],Activity [7],Activity [8],Activity [9]
Nc1ccn([C@@H]2CS[C@H](CO)O2)c(=O)n1 [LAMIVUDINE],Dose-dependent effect,Dose-dependent effect,Dose-dependent effect,Active,Active,Active,–,–,–
C[C@H](Cn1cnc2c(N)ncnc21)OCP(=O)(O)O [TENOFOVIR ANHYDROUS],Dose-dependent effect,Dose-dependent effect,Dose-dependent effect,Active,Active,Active,–,–,–
CC(C)Nc1cccnc1N1CCN(C(=O)c2cc3cc(NS(C)(=O)=O)ccc3[nH]2)CC1 [DELAVIRDINE],Dose-dependent effect,Dose-dependent effect,Dose-dependent effect,–,–,–,Active,Active,Active
Nc1nc(=O)n([C@@H]2CS[C@H](CO)O2)cc1F [EMTRICITABINE],Dose-dependent effect,Dose-dependent effect,Dose-dependent effect,Active,Active,Active,–,–,–
O=C1Nc2ccc(Cl)cc2[C@@](C#CC2CC2)(C(F)(F)F)O1 [EFAVIRENZ],Dose-dependent effect,Dose-dependent effect,Dose-dependent effect,Active,Active,Active,–,–,–
Cc1ccnc2c1NC(=O)c1cccnc1N2C1CC1 [NEVIRAPINE],Dose-dependent effect,Dose-dependent effect,Dose-dependent effect,Active,Active,Active,–,–,–
Nc1nc(NC2CC2)c2ncn([C@H]3C=C[C@@H](CO)C3)c2n1 [ABACAVIR],Dose-dependent effect,Dose-dependent effect,–,Active,Active,Active,–,–,–
